In ChEMBL document CHEMBL3286182, “4-aminoquinolone piperidine amides: noncovalent inhibitors of DprE1 with long residence time and potent antimycobacterial activity” (J Med Chem, 2014):
≈ marks a conversion by molar mass, not a printed value. Calls of active or inactive are those of the source. The calls are words filed in the database; no cut-off is given here.

Key:
[1] = tested on: Mycobacterium tuberculosis; experiment: Antimycobacterial activity against Mycobacterium tuberculosis over expressing TopA after 5 days by standard microdilution method; format: functional; details: 120 h
[2] = tested on: Mycobacterium tuberculosis; experiment: Antimycobacterial activity against Mycobacterium tuberculosis H37Rv after 5 days by standard microdilution method; format: functional; details: 120 h
[3] = tested on: Mycobacterium tuberculosis; experiment: Antimycobacterial activity against Mycobacterium tuberculosis over expressing PimA after 5 days by standard microdilution method; format: functional; details: 120 h
[4] = tested on: Mycobacterium tuberculosis; experiment: Antimycobacterial activity against Mycobacterium tuberculosis over expressing DprE1 after 5 days by standard microdilution method; format: functional; details: 120 h
[5] = tested on: Mycobacterium tuberculosis; experiment: Antimycobacterial activity against Mycobacterium tuberculosis over expressing InhA after 5 days by standard microdilution method; format: functional; details: 120 h
[6] = tested on: Streptococcus pneumoniae; experiment: Antimicrobial activity against Streptococcus pneumoniae ARC548 at 100 uM; format: functional, organism-based
How it was run: (§1)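 Nonmycobacterial panel of Candida albicans, Gram-negative and Gram-positive pathogens.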

[7] = tested on: Escherichia coli; experiment: Antimicrobial activity against Escherichia coli ARC524 at 100 uM; format: functional, organism-based; how it was run: as §1
[8] = tested on: Pseudomonas aeruginosa; experiment: Antimicrobial activity against Pseudomonas aeruginosa ARC545 at 100 uM; format: functional, organism-based; how it was run: as §1
[9] = tested on: Pseudomonas aeruginosa; experiment: Antimicrobial activity against Pseudomonas aeruginosa ARC546 at 100 uM; format: functional, organism-based; how it was run: as §1
[10] = tested on: Candida albicans; experiment: Antimicrobial activity against Candida albicans ARC527 at 100 uM; format: functional, organism-based; how it was run: as §1
[11] = tested on: Mycolicibacterium smegmatis; experiment: Antimicrobial activity against Mycobacterium smegmatis mc2155 at 100 uM; format: functional, organism-based; details: str. MC2 155
[12] = tested on: Escherichia coli; experiment: Antimicrobial activity against Escherichia coli ARC523 at 100 uM; format: functional, organism-based; how it was run: as §1
[13] = tested on: Haemophilus influenzae; experiment: Antimicrobial activity against Haemophilus influenzae ARC158 at 100 uM; format: functional, organism-based; how it was run: as §1
[14] = tested on: Mycobacterium tuberculosis; experiment: Antimycobacterial activity against Mycobacterium tuberculosis H37Rv under hypoxic condition after 6 days by resazurin assay; format: functional
[15] = tested on: Mycolicibacterium smegmatis; experiment: Antimicrobial activity against Mycobacterium smegmatis ATCC 607 at 100 uM; format: functional, organism-based
[16] = Inhibition of Mycobacterium smegmatis recombinant DprE1 using farnesylphosphoryl-beta-D-ribofuranose as substrate assessed as conversion of amplex red to resorufin after 30 mins; parameters: species or system Mycolicibacterium smegmatis
How it was run: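 Msm DprE1 (thioredoxin-6His fusion of Msm Rv3790) at 75 nM, preincubated 30 min with 10 μM FAD. Buffer: 50 mM glycylglycine pH 8.5, 200 mM potassium glutamate, 0.002% Brij-35, 2% DMSO, 25 °C. Started with 300 μM farnesylphosphoryl-β-D-ribofuranose, 0.01 mg/mL HRP and 50 μM Amplex Red.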

[17] = tested on: Haemophilus influenzae; experiment: Antimicrobial activity against Haemophilus influenzae ARC446 at 100 uM; format: functional, organism-based; how it was run: as §1
[18] = tested on: Klebsiella pneumoniae; experiment: Antimicrobial activity against Klebsiella pneumoniae ARC1865 at 100 uM; format: functional, organism-based; how it was run: as §1
[19] = tested on: Staphylococcus aureus; experiment: Antimicrobial activity against Staphylococcus aureus ARC517 at 100 uM; format: functional, organism-based; how it was run: as §1
[20] = tested on: Mycolicibacterium smegmatis; experiment: Ratio of IC50 for Mycobacterium smegmatis DprE1 Y321H mutant to IC50 for Mycobacterium smegmatis recombinant wild type DprE1
How it was run: (§2)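 Recombinant M. smegmatis DprE1 (thioredoxin-6His fusion), wild type or Y321H, 75 nM. Enzyme was preincubated 30 min in FAD assay mix: 50 mM glycylglycine pH 8.5, 200 mM potassium glutamate, 10 μM FAD, 0.002% Brij-35, 2% DMSO. Reaction was started with 300 μM farnesylphosphoryl-β-D-ribofuranose, 0.01 mg/mL HRP and 50 μM amplex red at 25 °C.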

[21] = Inhibition of Mycobacterium smegmatis DprE1 Y321H mutant using farnesylphosphoryl-beta-D-ribofuranose as substrate assessed as conversion of amplex red to resorufin after 30 mins; parameters: species or system Mycolicibacterium smegmatis; how it was run: as §2

Row | Compound | MIC [2] [µM] | MIC [4] [µM] | Activity [6] | Activity [7] | Activity [8] | Activity [9] | Activity [10] | Activity [11] | Activity [12] | Activity [13] | Activity [14] | Activity [15] | IC50 [16] [nM] | Activity [17] | Activity [18] | Activity [19] | other results
1 | C[C@H]1COC2(CCN(c3nc(=O)c4cc(C(F)(F)F)cc([N+](=O)[O-])c4s3)CC2)O1 [BTZ-043] | 0.003 (≈ 0.00129 µg/mL) | 12.5 (≈ 5.39 µg/mL) | – | – | – | – | – | – | – | – | – | – | – | – | – | – | MIC [1]: 0.012 µM (≈ 0.00518 µg/mL); MIC [3]: 0.003 µM (≈ 0.00129 µg/mL); MIC [5]: 0.003 µM (≈ 0.00129 µg/mL)
2 | COc1nc2ccc(Br)cc2cc1[C@@H](c1ccccc1)[C@@](O)(CCN(C)C)c1cccc2ccccc12 [BEDAQUILINE] | 0.78 (≈ 0.433 µg/mL) | 1.6 (≈ 0.889 µg/mL) | – | – | – | – | – | – | – | – | – | – | – | – | – | – | MIC [1]: 0.8 µM (≈ 0.444 µg/mL); MIC [3]: 0.8 µM (≈ 0.444 µg/mL); MIC [5]: 1.6 µM (≈ 0.889 µg/mL)
3 | Cn1ncc(C(=O)N2CCC(Nc3cc(=O)[nH]c4c(F)c(F)ccc34)CC2)c1Cl | 1.6 (≈ 0.675 µg/mL) | – | inactive | inactive | inactive | inactive | inactive | inactive | inactive | inactive | inactive | inactive | 9 | inactive | inactive | inactive | –
4 | CCn1ncc(C(=O)N2CCC(Nc3cc(=O)[nH]c4ccc(F)cc34)CC2)c1Cl | 12.5 (≈ 5.22 µg/mL) | – | inactive | inactive | inactive | inactive | inactive | inactive | inactive | inactive | inactive | inactive | 45 | inactive | inactive | inactive | –
5 | Cc1c(C(=O)N2CCC(Nc3cc(=O)[nH]c4ccc(F)cc34)CC2)nnn1C | 3.5 (≈ 1.35 µg/mL) | – | inactive | inactive | inactive | inactive | inactive | inactive | inactive | inactive | inactive | inactive | 11 | inactive | inactive | inactive | –
6 | Cc1onc(C(=O)N2CCC(Nc3cc(=O)[nH]c4ccc(F)cc34)CC2)c1C | 6.2 (≈ 2.38 µg/mL) | – | inactive | inactive | inactive | inactive | inactive | inactive | inactive | inactive | inactive | inactive | < 6 | inactive | inactive | inactive | –
7 | COc1c(N2C[C@@H]3CCCN[C@@H]3C2)c(F)cc2c(=O)c(C(=O)O)cn(C3CC3)c12 [MOXIFLOXACIN] | – | 0.08 (≈ 0.0321 µg/mL) | – | – | – | – | – | – | – | – | – | – | – | – | – | – | MIC [1]: 0.31 µM (≈ 0.124 µg/mL); MIC [5]: 0.16 µM (≈ 0.0642 µg/mL)
8 | C[C@H]1C[C@H](Nc2cc(=O)[nH]c3cc(F)c(F)cc23)CCN1C(=O)c1cnn(C)c1Cl | 0.39 (≈ 0.17 µg/mL) | 12.5 (≈ 5.45 µg/mL) | – | – | – | – | – | – | – | – | inactive | – | 21 | – | – | – | fold change (FC) [20]: 47; IC50 [21]: 1030 nM
9 | CO[C@H]1/C=C/O[C@@]2(C)Oc3c(C)c(O)c4c(O)c(c(/C=N/N5CCN(C)CC5)c(O)c4c3C2=O)NC(=O)/C(C)=C\C=C\[C@H](C)[C@H](O)[C@@H](C)[C@@H](O)[C@@H](C)[C@H](OC(C)=O)[C@@H]1C [RIFAMPIN] | 0.01 (≈ 0.00823 µg/mL) | 0.01 (≈ 0.00823 µg/mL) | – | – | – | – | – | – | – | – | – | – | – | – | – | – | MIC [1]: 0.03 µM (≈ 0.0247 µg/mL); MIC [3]: 0.004 µM (≈ 0.00329 µg/mL); MIC [5]: 0.01 µM (≈ 0.00823 µg/mL)
10 | Cn1ncc(C(=O)N2CCC(Oc3cc(=O)[nH]c4ccccc34)CC2)c1Cl | 50 (≈ 19.3 µg/mL) | – | inactive | inactive | inactive | inactive | inactive | inactive | inactive | inactive | inactive | inactive | 8000 | inactive | inactive | inactive | –
11 | Cn1cc(C(=O)N2CCC(Nc3cc(=O)[nH]c4ccccc34)CC2)cn1 | 140 (≈ 49.2 µg/mL) | – | inactive | inactive | inactive | inactive | inactive | inactive | inactive | inactive | inactive | inactive | 2200 | inactive | inactive | inactive | –
12 | CC(C)n1ncc(C(=O)N2CCC(Nc3cc(=O)[nH]c4ccccc34)CC2)c1Cl | 100 (≈ 41.4 µg/mL) | – | inactive | inactive | inactive | inactive | inactive | inactive | inactive | inactive | inactive | inactive | 7000 | inactive | inactive | inactive | –
13 | CN(c1cc(=O)[nH]c2ccccc12)C1CCN(C(=O)c2cnn(C)c2Cl)CC1 | > 250 | – | inactive | inactive | inactive | inactive | inactive | inactive | inactive | inactive | inactive | inactive | 18000 | inactive | inactive | inactive | –
14 | Cn1ncc(C(=O)N2CCC(Nc3cc(=O)[nH]c4cc(F)ccc34)CC2)c1Cl | 3.1 (≈ 1.25 µg/mL) | – | inactive | inactive | inactive | inactive | inactive | inactive | inactive | inactive | inactive | inactive | 7 | inactive | inactive | inactive | –
15 | CCn1c(=O)cc(NC2CCN(C(=O)c3cnn(C)c3Cl)CC2)c2ccccc21 | > 100 | – | inactive | inactive | inactive | inactive | inactive | inactive | inactive | inactive | inactive | inactive | > 100000 | inactive | inactive | inactive | –
16 | Cc1c(C(=O)N2CCC(Nc3cc(=O)[nH]c4ccccc34)CC2)cnn1C | 6.2 (≈ 2.27 µg/mL) | – | inactive | inactive | inactive | inactive | inactive | inactive | inactive | inactive | inactive | inactive | 210 | inactive | inactive | inactive | –
17 | Cn1ncc(C(=O)N2CCC(Nc3cc(=O)[nH]c4c(F)cccc34)CC2)c1Cl | 3.1 (≈ 1.25 µg/mL) | – | inactive | inactive | inactive | inactive | inactive | inactive | inactive | inactive | inactive | inactive | 11 | inactive | inactive | inactive | –
18 | NNC(=O)c1ccncc1 [ISONIAZID] | 0.45 (≈ 0.0617 µg/mL) | 0.22 (≈ 0.0302 µg/mL) | – | – | – | – | – | – | – | – | – | – | – | – | – | – | MIC [1]: 0.45 µM (≈ 0.0617 µg/mL); MIC [3]: 0.22 µM (≈ 0.0302 µg/mL); MIC [5]: > 7.25 µM
